Bioassay records deposited in PubChem BioAssay by Broad Institute.
Tcruzi prolif: inhibitors of T. cruzi proliferation. T. cruzi beta-gal in NIH3T3, GalScreen luminescence, 90 h. inhibition, % at 8.34 µM. 5.9% of 77,000 active. AID 624255;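 active means mean inhibition above about 93%, with at least 55% of replicates each passing it, limit read from the data, passing the limit was not always enough; inconclusive means only one of those two conditions holds; inactive means neither condition holds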
IDH1 R132H inh: IDH1 R132H (human) inhibition. IDH1 R132H reductase, diaphorase/resazurin fluorescence, 60 min. 0.18% of 70,000 active. inhibition, % at 10 µM. O75874; in the data active means inhibition above about 34%; inconclusive means no clear call, values can overlap the other calls; inactive means below about 11%
KDM4C inh: inhibitors of human demethylase GASC-1 KDM4C | 0.15% of 96,000 active | Q9H3R0 | AID 720574 | GST-KDM4C 2-372, H3K9me3 peptide, LANCE TR-FRET | inhibition, % at 12.5 µM;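 active means mean replicate inhibition above about 25%, with at least 55% of replicates also reaching it, limit read from the data, passing the limit was not always enough; inconclusive means only one of those two conditions met; inactive means neither condition met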
Target sequence (Q9H3R0 2-372 limits assumed): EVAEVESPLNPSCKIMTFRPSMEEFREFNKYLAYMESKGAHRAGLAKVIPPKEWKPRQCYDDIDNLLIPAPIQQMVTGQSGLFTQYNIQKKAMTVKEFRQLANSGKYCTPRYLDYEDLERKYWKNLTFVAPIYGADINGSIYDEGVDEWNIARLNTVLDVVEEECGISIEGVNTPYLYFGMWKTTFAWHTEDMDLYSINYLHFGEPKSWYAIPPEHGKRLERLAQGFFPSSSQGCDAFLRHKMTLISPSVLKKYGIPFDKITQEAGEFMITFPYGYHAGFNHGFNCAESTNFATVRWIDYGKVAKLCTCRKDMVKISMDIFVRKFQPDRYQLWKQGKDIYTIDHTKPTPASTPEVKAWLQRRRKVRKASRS
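Assay system: GST-GASC-1 enzyme fragment 2-372 | Amount: 10 nM enzyme | Medium: HEPES buffer, pH 7.5, plus ascorbate | Reagent: H3K9me3 peptide substrate, Fe(II), 2-oxoglutarate | Doses: Single-point compound screen | Incubation: 30 min demethylation and 1 h detection at room temperature | Measured by: LANCE TR-FRET, excitation 340 nm, emissions 618 and 671 nm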
Pf Dd2 growth: P. falciparum Dd2 growth inhibition; activity change, % at 10 µM; SYBR Green, 72 h; hits give low values; 2.3% of 94,000 active; in the data active means activity change below about -80%; inconclusive means no clear call, values can overlap the other calls
A number is an active result. Rows were chosen to be rich in hits. Some 5.8% of all compounds tested hit in one or more screens of this group.

Screening C[C@H](CO)N1C[C@H](C)[C@H](CN(C)S(=O)(=O)c2cccs2)Oc2ccc(NC(=O)Cc3cn(C)c4ccccc34)cc2C1=O returned Tcruzi prolif inactive, IDH1 R132H inh inactive, KDM4C inh inactive and Pf Dd2 growth -86.4.
CCn1c2ccccc2n2c(SCC(=O)Nc3ccc(Cl)cc3)nnc12 was read as IDH1 R132H inh inactive.
Screening C[C@@H]1CN([C@H](C)CO)S(=O)(=O)c2ccc(-c3ccccc3)cc2O[C@H]1CN(C)Cc1ccccc1 returned Tcruzi prolif inactive, IDH1 R132H inh inactive, KDM4C inh inactive and Pf Dd2 growth inactive.
COc1ccc(C#Cc2ccc3c(c2)O[C@H](CN(C)C(=O)Nc2cccc(OC)c2)[C@@H](C)CN([C@H](C)CO)S3(=O)=O)cc1 was read as Tcruzi prolif inactive, KDM4C inh inactive and Pf Dd2 growth -81.
For C[C@@H]1CCCCO[C@@H](CN(C)C(=O)Nc2ccc(F)cc2)[C@H](C)CN([C@H](C)CO)C(=O)c2cc(NC(=O)c3ccccc3)ccc2O1 the results were Tcruzi prolif inactive, KDM4C inh inactive and Pf Dd2 growth inactive.
Screening COC(=O)c1c(NC(=O)COc2ccc(Cl)c(C)c2)sc2c1CCC2 returned IDH1 R132H inh inactive.
Screening CO[C@@H](CN(C)S(=O)(=O)c1cccc(Cl)c1)[C@@H](C)CN([C@H](C)CO)S(=O)(=O)c1cccc(Cl)c1 returned Tcruzi prolif inactive, IDH1 R132H inh inactive, KDM4C inh inactive and Pf Dd2 growth inactive.
COc1ccccc1CN1C[C@@H](C)[C@H](OC)CN(C)C(=O)c2ccc(NC(=O)Nc3ccccc3OC)cc2OC[C@H]1C was read as Tcruzi prolif inactive, IDH1 R132H inh inactive, KDM4C inh inactive and Pf Dd2 growth -90.
CC(C)CC#Cc1ccc2c(c1)O[C@@H](CN(C)C(=O)NC(C)C)[C@H](C)CN([C@@H](C)CO)S2(=O)=O was read as Tcruzi prolif inactive, IDH1 R132H inh 36, KDM4C inh inactive and Pf Dd2 growth inactive.
COc1ccc(CN(C)C[C@@H]2OCCCC[C@@H](C)Oc3ccc(NC(=O)Nc4cccc5ccccc45)cc3C(=O)N([C@H](C)CO)C[C@H]2C)cc1 was read as Tcruzi prolif inactive, IDH1 R132H inh inactive and Pf Dd2 growth inactive.
`COc1ccc(NC(=O)N(C)C[C@H]2OCCCC[C@@H](C)Oc3ccc(N(C)C)cc3C(=O)N([C@H](C)CO)C[C@H]2C)cc1` gave Tcruzi prolif inactive, KDM4C inh inactive and Pf Dd2 growth inactive.
Screening Cc1ccc(-c2ccc([C@@H]3[C@H](CO)N4CCCCN(S(=O)(=O)c5ccccc5C)C[C@@H]34)cc2)cc1 returned Tcruzi prolif inactive, KDM4C inh inactive and Pf Dd2 growth -82.
For O=C(CC1(O)C(=O)N(Cc2ccc(Cl)cc2)c2ccc(Cl)cc21)c1ccc2c(c1)OCCO2 (stereo unspecified) the results were IDH1 R132H inh inactive.
For CCCN(C)C[C@@H]1Oc2cc(C#Cc3cccnc3)ccc2S(=O)(=O)N([C@H](C)CO)C[C@@H]1C the results were Tcruzi prolif inactive, IDH1 R132H inh inactive, KDM4C inh inactive and Pf Dd2 growth -88.
`CC(C)CC#Cc1ccc2c(c1)O[C@@H](CN(C)Cc1cccc(F)c1)[C@H](C)CN([C@H](C)CO)S2(=O)=O` gave Tcruzi prolif inactive, IDH1 R132H inh inactive, KDM4C inh inactive and Pf Dd2 growth -92.
N#Cc1cccc(-c2ccc3c(c2)[C@H]2[C@H](CCN2Cc2cncnc2)[C@H](CO)N3)c1 was read as Tcruzi prolif inactive, KDM4C inh inactive and Pf Dd2 growth inactive.
CC(=O)C1C(=O)[C@@H]2[C@H]3c4c[nH]c5cccc(c45)C[C@H]3C(C)(C)N2C1=O (stereo partly specified) was read as IDH1 R132H inh inactive.
Cc1ccc(S(=O)(=O)Nc2ccc3c(c2)C(=O)N([C@@H](C)CO)C[C@@H](C)[C@@H](CN(C)Cc2ccc(C(F)(F)F)cc2)OCCCC[C@H](C)O3)cc1 was read as IDH1 R132H inh inactive, KDM4C inh inactive and Pf Dd2 growth -80.9.
C[C@@H]1CCCCO[C@H](CN(C)Cc2ccc(C(=O)Nc3ccccc3N)cc2)[C@@H](C)CN([C@H](C)CO)C(=O)c2cc(NS(=O)(=O)c3cccs3)ccc2O1 was read as Tcruzi prolif inactive, IDH1 R132H inh inactive, KDM4C inh inactive and Pf Dd2 growth -87.2.
`C[C@@H]1CCCCO[C@H](CN(C)C(=O)Nc2ccc(C(F)(F)F)cc2)[C@H](C)CN([C@H](C)CO)C(=O)c2cc(NC(=O)Nc3cccc4ccccc34)ccc2O1` gave Tcruzi prolif inactive, KDM4C inh inactive and Pf Dd2 growth -87.1.
`C[C@H](CO)N1C[C@H](C)[C@@H](CN(C)Cc2ccncc2)Oc2ccc(NC(=O)c3ccncc3)cc2CC1=O` gave Tcruzi prolif inactive, IDH1 R132H inh inactive, KDM4C inh inactive and Pf Dd2 growth inactive.
For COc1cccc(CN2CC3(CN(CC4CCOCC4)C3)c3c([nH]c4cc(OC)ccc34)[C@@H]2CO)c1 the results were KDM4C inh inactive and Pf Dd2 growth inactive.
For C[C@@H]1CN([C@H](C)CO)C(=O)Cc2cc(NC(=O)Nc3ccc(C(F)(F)F)cc3)ccc2O[C@H]1CN(C)C(=O)Nc1cccc2ccccc12 the results were Tcruzi prolif inactive, IDH1 R132H inh inactive, KDM4C inh inactive and Pf Dd2 growth -84.6.
`COc1cccc(NC(=O)N2[C@@H](CO)[C@@H](c3ccccc3)[C@@H]2CNC(C)C)c1` gave Tcruzi prolif inactive, KDM4C inh inactive and Pf Dd2 growth -89.
